Legend:
[1] = Cytotoxicity against human HL60 cells assessed as cell growth inhibition after 48 hrs by MTT assay; assay type: functional, cell-based; conditions: HL-60, 48 h
Outline: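 Cell proliferation MTT assay, 48 h exposure of HL-60 promyelocytic leukemia cells to compound at various concentrations; dose-response generated relative to untreated HL-60 control cells. n = 1 or 2 independent experiments, duplicate wells per experiment.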

Saccharomyces cerevisiae = test: Antifungal activity against Saccharomyces cerevisiae BY4741 assessed as growth inhibition; assay type: functional
Outline: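 Wild-type strain BY4741 grown in liquid synthetic complete medium with compound; cell density read at A600. Concentration giving 50% growth inhibition determined relative to untreated controls.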

## Brc1ccc2c(Br)c(Br)[nH]c2c1Br
[1]
  IC50: 38 µM
Saccharomyces cerevisiae
  IC50: 69 µM

## Clc1[nH]c2c(Br)c(Br)ccc2c1Cl
[1]
  IC50: 61 µM
Saccharomyces cerevisiae
  IC50: 63 µM

## Clc1[nH]c2c(Br)ccc(Br)c2c1Cl
[1]
  IC50: 28 µM
Saccharomyces cerevisiae
  IC50: 23 µM

## Clc1c(Br)[nH]c2c(Br)c(Br)ccc12
[1]
  IC50: 78 µM
Saccharomyces cerevisiae
  IC50: > 83 µM

## O=C1Nc2cccc(Cl)c2C1=O
Saccharomyces cerevisiae
  IC50: > 61 µM

## CC(=O)CC1(O)C(=O)Nc2cccc(Cl)c21 (stereo not drawn)
[1]
  IC50: 61 µM
Saccharomyces cerevisiae
  IC50: > 49 µM

## Clc1[nH]c2c(Br)c(I)ccc2c1Cl
[1]
  IC50: 49 µM
Saccharomyces cerevisiae
  IC50: 39 µM

— ChEMBL document CHEMBL3813618, “Polyhalogenated Indoles from the Red Alga Rhodophyllis membranacea: The First Isolation of Bromo-Chloro-Iodo Secondary Metabolites” (J Nat Prod, 2016)
